Hits are enriched below; roughly 3.1% of the tested compounds scored in any of these assays.
OX1R antag-1: human HCRTR1 antagonism; CHO/OX1R cells, Fluo-8 calcium fluorescence, orexin A; inhibition, % at 5 µM; hit rate 0.43% among 330,000; AID 434989;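 active means inhibition above its plate's threshold, mean inhibition of all tested compounds on the plate plus 3 SD, cut at about 37% in these data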;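 further: 0% = orexin A challenge wells and 100% = SB-334867-A antagonist wells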
CHO parental Ca: counter-screen for OX1R antagonists: effect in parental CHO cells; parental CHO-K1, ATP-induced calcium, Fluo-8 fluorescence; inhibition, % at 5.6 µM; hit rate 0.63% among 330,000;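 active means inhibition above that plate's mean sample inhibition plus 3 SD, cut at about 26% in these data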;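 further: 0% = ATP-challenged DMSO wells and 100% = DMSO wells without ATP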
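Test system: untransfected parental CHO cell line; also added: ATP stimulus; dosing: 5.6 µM, single dose; signal: calcium-sensitive Fluo-8 fluorescence; measure: percent inhibition of ATP-evoked calcium rise, normalized to controls; benchmarks: low control ATP plus DMSO, high control DMSO only; replication: one well per compound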
GPR7 antagonist: human neuropeptides B/W receptor 1 antagonism. P48145. hit rate 1.1% among 290,000. AID 1861. GPR7-expressing cells, fluorescence antagonist assay. inhibition, % at 4.4 µM; in the data active means inhibition above about 16%, passing the limit was not always enough;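 further: cells stimulated with the agonist NPW; 0% = agonist with vehicle and 100% = vehicle without agonist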
OX1R antag-2: antagonists of human orexin 1 receptor (OX1R); O43613; OX1R-expressing cells, FRET antagonist read-out; inhibition, % at 6.6 µM; hit rate 1.8% among 330,000; in the data active means inhibition mostly above about 38%, no sharp cut-off; inactive means mostly below about 40%;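 further: 0% = agonist challenge alone and 100% = reference antagonist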
GalR3 antag: human GalR3 antagonism; hit rate 0.44% among 360,000; O60755; inhibition, % at 3 µM; HEK293 GalR3-CNG cAMP membrane potential fluorescence; galR3 body fused to GalR1 C-terminus;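 active means inhibition above the screen-wide average plus 3 SD, cut at about 13% in these data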;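 further: forskolin and galanin both at EC90 stimulate the cells; cAMP rise reported by CNG channel membrane potential dye signal; 0% = forskolin plus galanin with DMSO and 100% = forskolin alone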
Target sequence (O60755 1-299 limits assumed): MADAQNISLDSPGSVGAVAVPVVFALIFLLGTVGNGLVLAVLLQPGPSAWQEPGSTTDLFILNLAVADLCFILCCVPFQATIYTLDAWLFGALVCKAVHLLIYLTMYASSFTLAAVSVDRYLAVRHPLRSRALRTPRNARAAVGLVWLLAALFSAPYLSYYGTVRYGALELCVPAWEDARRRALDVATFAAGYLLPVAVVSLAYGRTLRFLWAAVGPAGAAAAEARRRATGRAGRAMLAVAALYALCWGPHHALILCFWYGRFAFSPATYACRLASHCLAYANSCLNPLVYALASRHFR
OX1R Ca confirm: OX1R (human) antagonism, confirmed | shares compounds with OX1R antag-1 | CHO/OX1R cells, orexin A calcium Fluo-8 fluorescence | inhibition, % at 5 µM | hit rate 38% among 1,100 | AID 492963; in the data active means inhibition above about 29%;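 further: 0% = agonist challenge alone and 100% = reference antagonist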
CHO Ca triplic: counter-screen: parental CHO calcium response change, triplicate; hit rate 9.3% among 1,100; shares compounds with OX1R antag-1; parental CHO-K1, ATP-induced calcium, Fluo-8 fluorescence; inhibition, % at 5.6 µM;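 active means inhibition above a per-plate limit, the mean inhibition of that plate's test compounds plus 3 SD, cut at about 25% in these data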;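 further: 0% = ATP challenge with DMSO and 100% = DMSO without ATP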
OX1R HTRF confirm: OX1R (human) antagonism, HTRF confirmed | shares compounds with OX1R antag-2 | OX1R-expressing cells, HTRF antagonist assay | inhibition, % at 6.6 µM | hit rate 49% among 1,800; in the data active means inhibition above about 55%;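 further: CHO cells expressing OX1R stimulated with orexin A at about EC80; 0% = agonist challenge alone and 100% = reference antagonist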
CHO-K1 HTRF: counter-screen for OX1R antagonists: effect in parental CHO-K1 cells. hit rate 48% among 1,800. inhibition, % at 6.6 µM. HTRF counterscreen. shares compounds with OX1R antag-2; in the data active means inhibition above about 17%;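 further: 0% = agonist challenge with vehicle and 100% = vehicle alone without agonist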
GalR3 conf: GalR3 (human) antagonism, confirmation; shares compounds with GalR3 antag; HEK293 GalR3 CNG cAMP biosensor, membrane potential fluorescence; galR3 fused to GalR1 carboxy tail; challenged with forskolin and galanin at EC90; inhibition, % at 3 µM; hit rate 59% among 1,600; AID 652245;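 active means inhibition above the primary screen's cutoff, the mean inhibition of all screened compounds plus 3 SD, cut at about 13% in these data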;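 further: 0% = forskolin plus galanin and 100% = forskolin alone with DMSO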
HEK-CNG parental: counter-screen for GalR3 antagonists: nonspecific agonists in parental HEK-CNG cells; shares compounds with GalR3 antag; HEK293-CNG parental cells, cAMP membrane potential fluorescence; normalised: DMSO wells 0%, forskolin wells 100%; activation, % at 3 µM; hit rate 10% among 1,600; AID 652268; in the data active means activation above about 1.3%
The depositor's hits bear a star; / = not tested or not shown.

SMILES	OX1R antag-1	CHO parental Ca	GPR7 antagonist	OX1R antag-2	GalR3 antag	OX1R Ca confirm	CHO Ca triplic	OX1R HTRF confirm	CHO-K1 HTRF	GalR3 conf	HEK-CNG parental
CCOC(=O)C1=C(C)N(C[C@@H]2CC[C@@H](Cc3ccc(-c4ccccc4)cc3)O2)C(=O)NC1C1CC1 (some centres not stated)	51*	12	/	34*	-6	10	-18	28	1	/	/
CCn1c2ccccc2c2cc(N=C3SC(CC(=O)Nc4ccccc4OC)C(=O)N3CCOC)ccc21 (configuration not stated)	58*	-4	-5	77*	-4	52*	-13	83*	2	/	/
COc1ccc(N(CC(=O)Nc2cccc(N(C)S(C)(=O)=O)c2)S(=O)(=O)c2ccc(C)cc2)cc1	27	-4	-4	28	-5	10	1	/	/	/	/
N#Cc1cc(C(=O)c2cc(Br)ccc2O)cn(Cc2ccccc2)c1=O	24	23	-15	9	-4	2	10	/	/	/	/
COC(=O)CN1C(=O)N/C(=C/c2cc(OC)c(OC)cc2C)C1=O	-1	-6	4	7	-3	/	/	/	/	/	/
Cc1c(Cl)cccc1NC(=O)N1CCCN(c2nc(-c3ccccc3)ns2)CC1	34	29	12	80*	34*	27	22	53	7	99*	-1
COc1ccc(NS(=O)(=O)c2ccc(N3CCCCC3)c(N)c2)cc1	62*	12	/	16	82*	20	65*	/	/	105*	-1
COc1ccc(-c2ocnc2C(=O)NCc2nn(-c3ccccc3)nc2C)cc1	38	24	-4	25	19*	8	29*	/	/	84*	1
Cc1ccc(C(=O)N/N=C/c2ccc([N+](=O)[O-])s2)cc1	-3	6	-1	55	0	/	/	/	/	/	/
CNc1ncnc2c1ncn2[C@H]1CN(Cc2ccco2)C[C@@H](CO)O1	/	/	/	/	-3	/	/	/	/	/	/
COc1ccc(-c2csc(NC(=O)c3cc(C)oc3C)n2)cc1OC	31	8	-4	64*	-4	5	-14	69*	11	/	/
O=C(CCN1C(=O)C2C3C=CC(C3)C2C1=O)N1CCN(c2ccccn2)CC1 (configuration not stated)	5	-11	-4	16	-3	/	/	/	/	/	/
CCSc1nnc(NC(=O)CSc2nc3c(c(=O)n2-c2ccccc2OC)SCC3)s1	38	-13	-8	36*	-8	28	-4	76*	-1	/	/
CC1(c2nnnn2Cc2ccccc2)CCC(=O)N1Cc1ccc(F)cc1 (configuration not stated)	/	/	/	/	-2	/	/	/	/	/	/
CCCCCCCCN1C(=O)[C@H](CC(=O)N2CCSCC2)C[C@@]2(C(=O)OC)CC(C)(C)CC=C12	/	/	/	/	-7	/	/	/	/	/	/
O=C(CSc1nnc(Cn2nnc3ccccc32)o1)N(Cc1ccc(F)cc1)c1ccccc1	79*	10	20	78*	92*	51*	61*	70*	3	114*	0
CC(OC(=O)Nc1cccc(Cl)c1)C(=O)O (configuration not stated)	-2	1	-7	-5	-11	/	/	/	/	/	/
CC(C)C(NC(=O)Cc1ccccc1)C(=O)N1CCN(c2cccc(Cl)c2)CC1 (configuration not stated)	41*	5	/	22	44*	21	19	/	/	0	0
O=C(NC(Nc1ncc(S(=O)(=O)c2ccc([N+](=O)[O-])cc2)s1)(C(F)(F)F)C(F)(F)F)c1ccc(Cl)cc1	38	23	14	120*	73*	30*	65*	58*	36*	41*	0
